In the assay the test system is K-562R. Description: Antiproliferative activity against T315I mutant expressing human K-562R cells assessed as inhibition of cell proliferation at 100 uM incubated for 48 hrs by MTT assay relative to control. The format is functional. In a few lines:
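MTT growth assay. K562 and K562R (T315I) cells grown in RPMI 1640 with 10% FBS. Hek293 and EA.hy926 cells grown in DMEM with 10% FBS. About 2.5 × 10^3 exponential-phase cells per well, preincubated 12 h at 37 °C in 5% CO2. Serially diluted compounds added for 48 h, then MTT at 0.5 mg/mL final for 4 h. Formazan dissolved in DMSO, A490 read, IC50 calculated from inhibition ratios.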

For `Cc1ccc(NC(=O)c2ccc(CN3CCN(C)CC3)cc2)cc1Nc1nccc(-c2cccnc2)n1` [IMATINIB], the inhibition at 100 µM came out at 45%.
